Data reported in ChEMBL document CHEMBL1133548, “Semisynthesis of antitumoral acetogenins: SAR of functionalized alkyl-chain bis-tetrahydrofuranic acetogenins, specific inhibitors of mitochondrial complex I” (J Med Chem, 2000).

Legend:
[1] = target: Mitochondrial complex I; NADH oxidoreductase (Bos taurus) (UniProt P25708+P52505); test: Relative potency of inhibition of NADH oxidase (IC50); 4-dehydroxy-4-hydroxylimonorolliniastatin-1 as standard; format: protein-complex assay
How it was run: (§1)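 Derived value: the compound's NADH oxidase IC50 expressed relative to that of the reference acetogenin. The oxidase assay used NADH-activated beef heart submitochondrial particles (0.28 nM complex I) oxidising 75 µM NADH aerobically without added quinone, at 22 °C and pH 7.4. Inhibitor was added stepwise with 5 min incubations on ice, and NADH decrease was followed at 340 nm.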

[2] = Ratio of IC50 of DB to that of NADH oxidase
How it was run: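 Ratio of two IC50 values measured on NADH-activated beef heart submitochondrial particles (0.28 nM complex I, 22 °C, pH 7.4 phosphate/EDTA). The numerator IC50 comes from NADH:decylubiquinone oxidoreductase (75 µM NADH, 30 µM DB, plus antimycin and cyanide). The denominator IC50 comes from aerobic NADH oxidase (75 µM NADH, no added quinone). Both activities were read at 340 nm.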

[3] = target: Mitochondrial complex I; NADH oxidoreductase (Bos taurus, UniProt P25708+P52505); test: Inhibition of NADH oxidase activity.; format: protein-complex assay
How it was run: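 Beef-heart submitochondrial particles (sonicated frozen-thawed mitochondria), preactivated with 300 µM NADH, assayed at 22 °C in 50 mM potassium phosphate pH 7.4, 1 mM EDTA (0.28 nM complex I). Aerobic oxidation of 75 µM NADH with no added quinone, followed at 340 nm. Ethanolic compound added cumulatively, 5 min on ice per step, ethanol ≤2%. IC50 is the final concentration giving 50% inhibition.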

[4] = Percent of relative potency by NADH oxidase assay; how it was run: as §1
[5] = Inhibition of NADH decylubiquinone (DB) oxidoreductase activity.; design: species or system Bos taurus
How it was run: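 Beef heart submitochondrial particles from sonicated frozen-thawed mitochondria, NADH-activated (300 µM) at 0.5 mg·mL⁻¹. Assay at 22 °C in 50 mM K phosphate pH 7.4, 1 mM EDTA, 0.28 nM complex I, with 75 µM NADH, 30 µM decylubiquinone, 2 µM antimycin and 2 mM KCN. Inhibitor titrated as ethanolic additions (5 min on ice each). NADH loss read at 340 nm; IC50 taken at 50% inhibition.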

Sequence of Mitochondrial complex I; NADH oxidoreductase (P25708 21-464 limits assumed, other chains not shown): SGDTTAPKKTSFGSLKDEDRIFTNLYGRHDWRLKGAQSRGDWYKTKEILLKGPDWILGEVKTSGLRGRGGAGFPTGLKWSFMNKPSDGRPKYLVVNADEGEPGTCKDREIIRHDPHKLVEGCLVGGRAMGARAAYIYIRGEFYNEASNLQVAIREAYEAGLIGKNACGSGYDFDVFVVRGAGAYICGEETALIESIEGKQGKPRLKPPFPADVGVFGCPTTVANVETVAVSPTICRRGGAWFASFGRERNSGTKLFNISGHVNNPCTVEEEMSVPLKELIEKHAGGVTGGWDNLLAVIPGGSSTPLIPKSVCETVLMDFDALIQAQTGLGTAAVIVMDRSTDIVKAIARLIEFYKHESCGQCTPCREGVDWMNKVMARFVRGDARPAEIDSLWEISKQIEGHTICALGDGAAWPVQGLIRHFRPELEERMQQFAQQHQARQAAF

Question: For `CCCCCCCCCC[C@H](O)[C@H]1CC[C@@H]([C@@H]2CC[C@H]([C@H](O)CCCCCCCC[C@@H](O)CC3=C[C@H](C)OC3=O)O2)O1`, which Relative potency [1] is on record?
Answer: 1.3

Question: What about the Ratio [2] of the same molecule?
Answer: 2.5

Question: What about the IC50 [3] of the same molecule?
Answer: 0.33 nM

Question: What about the Relative potency [4] of the same molecule?
Answer: 75.8

Question: And the IC50 [5]?
Answer: 0.83 nM

Question: For `CCCCCC[C@H](O)CCC[C@H](O)[C@H]1CC[C@H]([C@H]2CC[C@H]([C@H](O)CCCCCCCCCCCCC3=C[C@H](C)OC3=O)O2)O1` [SQUAMOCIN], which Relative potency [1] is on record?
Answer: 2.4

Question: And the Ratio [2]?
Answer: 1.3

Question: And the IC50 [3]?
Answer: 0.59 nM

Question: And the Relative potency [4]?
Answer: 42.3

Question: And the IC50 [5]?
Answer: 0.77 nM

Question: Which results are given for `CCCCCCCCCC[C@@H](O)[C@@H]1CC[C@@H]([C@@H]2CC[C@@H]([C@H](O)CCCCCCCCCC(O)CC3=CC(C)OC3=O)O2)O1` (stereo partly specified) [BULLATACIN]?
Answer: Relative potency [1]: 2; Ratio [2]: 1.2; IC50 [3]: 0.51 nM; Relative potency [4]: 49; IC50 [5]: 0.61 nM

Question: With `CCCCCCCCCC[C@H](O)[C@H]1CC[C@H]([C@H]2CC[C@H]([C@H](O)CCCCCCCCCCCCC3=C[C@H](C)OC3=O)O2)O1` [BULLANIN] as the molecule, how does the Relative potency [1] read?
Answer: 1.3

Question: What about the Ratio [2] of the same molecule?
Answer: 1.4

Question: What about the IC50 [3] of the same molecule?
Answer: 0.32 nM

Question: And the Relative potency [4]?
Answer: 78.1

Question: What about the IC50 [5] of the same molecule?
Answer: 0.44 nM

Question: For `CCCCC[C@H](O)CCCC[C@H](O)[C@H]1CC[C@H]([C@H]2CC[C@H]([C@H](O)CCCCCCCCCCCCC3=C[C@H](C)OC3=O)O2)O1` [MOTRILIN], which Relative potency [1] is on record?
Answer: 1.6

Question: And the Ratio [2]?
Answer: 2

Question: And the IC50 [3]?
Answer: 0.41 nM

Question: And the Relative potency [4]?
Answer: 61

Question: And the IC50 [5]?
Answer: 0.81 nM

Question: With `CCCCCCCCCC[C@H](OS(C)(=O)=O)[C@H]1CC[C@@H]([C@@H]2CC[C@H]([C@@H](CCCCCCCCCC[C@H](CC3=C[C@H](C)OC3=O)OS(C)(=O)=O)OS(C)(=O)=O)O2)O1` as the molecule, how does the Ratio [2] read?
Answer: 260

Question: And the IC50 [3]?
Answer: 1.68 nM

Question: And the Relative potency [4]?
Answer: 6.7

Question: And the IC50 [5]?
Answer: 438 nM

Question: With `CCCCCC[C@@H](CCC[C@H](OS(C)(=O)=O)[C@H]1CC[C@H]([C@H]2CC[C@H]([C@@H](CCCCCCCCCCCCC3=C[C@H](C)OC3=O)OS(C)(=O)=O)O2)O1)OS(C)(=O)=O` as the molecule, how does the Relative potency [1] read?
Answer: 56

Question: What about the Ratio [2] of the same molecule?
Answer: 144

Question: And the IC50 [3]?
Answer: 14.1 nM

Question: What about the IC50 [5] of the same molecule?
Answer: 2040 nM

Question: Which Relative potency [1] does the source give for `CCCCCCCCCC[C@H](O)[C@H]1CC[C@H]([C@H]2CC[C@H]([C@H](O)CCCCC(O)CCCCCCCC3=C[C@H](C)OC3=O)O2)O1` (stereo partly specified) here?
Answer: 3.8

Question: What about the Ratio [2] of the same molecule?
Answer: 2

Question: And the IC50 [3]?
Answer: 0.95 nM

Question: What about the Relative potency [4] of the same molecule?
Answer: 26.3

Question: And the IC50 [5]?
Answer: 1.9 nM

Question: For `CCCCCC(CCCC[C@H](OS(C)(=O)=O)[C@H]1CC[C@H]([C@H]2CC[C@H]([C@@H](CCCCCCCCCCCCC3=C[C@H](C)OC3=O)OS(C)(=O)=O)O2)O1)OS(C)(=O)=O` (stereo partly specified), which Relative potency [1] is on record?
Answer: 12

Question: And the Ratio [2]?
Answer: 22

Question: What about the IC50 [3] of the same molecule?
Answer: 2.9 nM

Question: What about the IC50 [5] of the same molecule?
Answer: 64 nM

Question: With `CCCCCCCCCC[C@H](O)[C@H]1CC[C@@H]([C@@H]2CC[C@H]([C@H](O)CCCCCCCCCCC(=O)CC3=C[C@H](C)OC3=O)O2)O1` as the molecule, how does the Relative potency [1] read?
Answer: 1.7

Question: And the Ratio [2]?
Answer: 1.1

Question: What about the IC50 [3] of the same molecule?
Answer: 0.42 nM

Question: And the Relative potency [4]?
Answer: 59.5

Question: And the IC50 [5]?
Answer: 0.45 nM

Question: Which Relative potency [1] does the source give for `CCCCCC(CCCC[C@H](OC(C)=O)[C@H]1CC[C@H]([C@H]2CC[C@H]([C@@H](CCCCCCCCCCCCC3=C[C@H](C)OC3=O)OC(C)=O)O2)O1)OC(C)=O` (stereo partly specified) here?
Answer: 8.4

Question: And the Ratio [2]?
Answer: 118

Question: And the IC50 [3]?
Answer: 2.1 nM

Question: And the IC50 [5]?
Answer: 248 nM

Question: With `CCCCCCCCCCC(=O)[C@H]1CC[C@@H]([C@@H]2CC[C@H]([C@H](O)CCCCCCCCCCC(=O)CC3=C[C@H](C)OC3=O)O2)O1` as the molecule, how does the Relative potency [1] read?
Answer: 1.4

Question: What about the Ratio [2] of the same molecule?
Answer: 1.8

Question: What about the IC50 [3] of the same molecule?
Answer: 0.34 nM

Question: And the Relative potency [4]?
Answer: 73.5

Question: What about the IC50 [5] of the same molecule?
Answer: 0.6 nM

Question: With `CCCCCC[C@@H](CCC[C@H](OC(C)=O)[C@H]1CC[C@H]([C@H]2CC[C@H]([C@@H](CCCCCCCCCCCCC3=C[C@H](C)OC3=O)OC(C)=O)O2)O1)OC(C)=O` as the molecule, how does the Relative potency [1] read?
Answer: 20

Question: What about the Ratio [2] of the same molecule?
Answer: 587

Question: What about the IC50 [3] of the same molecule?
Answer: 5 nM

Question: What about the IC50 [5] of the same molecule?
Answer: 2940 nM

Question: With `CCCCCCCCCC[C@H](O)[C@H]1CC[C@H]([C@H]2CC[C@H]([C@H](O)CCCCC(=O)CCCCCCCC3=C[C@H](C)OC3=O)O2)O1` [GUANACONE] as the molecule, how does the Relative potency [1] read?
Answer: 6.1

Question: What about the Ratio [2] of the same molecule?
Answer: 1.4

Question: What about the IC50 [3] of the same molecule?
Answer: 1.52 nM

Question: And the IC50 [5]?
Answer: 2.1 nM

Question: Which results are given for `CCCCCCCCCCC(=O)[C@H]1CC[C@H]([C@H]2CC[C@H](C(=O)CCCCC(=O)CCCCCCCC3=C[C@H](C)OC3=O)O2)O1`?
Answer: Relative potency [1]: 6.6; Ratio [2]: 1.5; IC50 [3]: 1.65 nM; IC50 [5]: 2.5 nM

Question: What does the source list for `CCCCCCCCCC[C@H](O)[C@H]1CC[C@H]([C@H]2CC[C@H]([C@H](O)CCCC/C(CCCCCCCC3=C[C@H](C)OC3=O)=N\O)O2)O1`?
Answer: Relative potency [1]: 1.4; Ratio [2]: 2; IC50 [3]: 0.34 nM; Relative potency [4]: 73.5; IC50 [5]: 0.67 nM

Question: What does the source list for `CCCCCC[C@H](CCC[C@@H](N=[N+]=[N-])[C@H]1CC[C@H]([C@H]2CC[C@H]([C@H](CCCCCCCCCCCCC3=C[C@H](C)OC3=O)N=[N+]=[N-])O2)O1)N=[N+]=[N-]`?
Answer: Relative potency [1]: 72; Ratio [2]: 17; IC50 [3]: 18 nM; IC50 [5]: 315 nM

Question: What does the source list for `CCCCCCC(=O)CCC[C@H](O)[C@H]1CC[C@H]([C@H]2CC[C@H]([C@H](O)CCCCCCCCCCCCC3=C[C@H](C)OC3=O)O2)O1`?
Answer: Relative potency [1]: 2.6; Ratio [2]: 1.9; IC50 [3]: 0.65 nM; Relative potency [4]: 38.5; IC50 [5]: 1.3 nM

Question: For `CCCCCCCCCC/C(=N\O)[C@H]1CC[C@@H]([C@@H]2CC[C@H]([C@H](O)CCCCCCCCCC/C(CC3=C[C@H](C)OC3=O)=N\O)O2)O1`, which Relative potency [1] is on record?
Answer: 1.4

Question: And the Ratio [2]?
Answer: 1.1

Question: And the IC50 [3]?
Answer: 0.34 nM

Question: And the Relative potency [4]?
Answer: 73.5

Question: What about the IC50 [5] of the same molecule?
Answer: 0.39 nM

Question: Which Relative potency [1] does the source give for `CCCCCC/C(CCC[C@H](O)[C@H]1CC[C@H]([C@H]2CC[C@H]([C@H](O)CCCCCCCCCCCCC3=C[C@H](C)OC3=O)O2)O1)=N\O` here?
Answer: 3

Question: And the Ratio [2]?
Answer: 1.2

Question: And the IC50 [3]?
Answer: 0.74 nM

Question: What about the Relative potency [4] of the same molecule?
Answer: 33.8

Question: What about the IC50 [5] of the same molecule?
Answer: 0.9 nM

Question: For `CCCCCCCCCC[C@H](O)[C@H]1CC[C@@H]([C@@H]2CC[C@H]([C@H](O)CCCCCCCCCC[C@@H](O)CC3=C[C@H](C)OC3=O)O2)O1` [rolliniastatin-1], which Relative potency [1] is on record?
Answer: 2.4

Question: What about the Ratio [2] of the same molecule?
Answer: 1.2

Question: What about the IC50 [3] of the same molecule?
Answer: 0.6 nM

Question: And the Relative potency [4]?
Answer: 41.7

Question: And the IC50 [5]?
Answer: 0.74 nM

Question: With `CCCCCCCCCC[C@H](OC(C)=O)[C@H]1CC[C@@H]([C@@H]2CC[C@H]([C@@H](CCCCCCCCCC[C@H](CC3=C[C@H](C)OC3=O)OC(C)=O)OC(C)=O)O2)O1` as the molecule, how does the Relative potency [1] read?
Answer: 5.8

Question: And the Ratio [2]?
Answer: 1300

Question: And the IC50 [3]?
Answer: 1.46 nM

Question: What about the IC50 [5] of the same molecule?
Answer: 1890 nM

Question: With `CCCCCCCCCC[C@H](O)[C@H]1CC[C@@H]([C@@H]2CC[C@H]([C@H](O)CCCCCCCCCC/C(CC3=C[C@H](C)OC3=O)=N\O)O2)O1` as the molecule, how does the Relative potency [1] read?
Answer: 1

Question: What about the Ratio [2] of the same molecule?
Answer: 1.1

Question: What about the IC50 [3] of the same molecule?
Answer: 0.25 nM

Question: What about the Relative potency [4] of the same molecule?
Answer: 100

Question: What about the IC50 [5] of the same molecule?
Answer: 0.29 nM
